Assay results as given in ChEMBL document CHEMBL3352189 (J Med Chem, 2014).
In brackets after ≈: the same amount, converted by molar mass. Activity calls are given as the source filed them. No cut-off for these calls is given here.

How the values were obtained:
[1] = test system: Venezuelan equine encephalitis virus; assay: Antiviral activity against Venezuelan equine encephalitis virus TC83 infected in Vero 76 cells assessed as reduction in virus-induced cytopathic effect after 2 days by Celltiter-Glo reagent based assay; format: functional, organism-based; settings: TC83, Vero 76, 48 h
[2] = biological target: Androgen receptor (Rattus norvegicus) (UniProt P15207); assay: Displacement of [3H]mibolerone from rat androgen receptor at 10 uM
CYP2D6 = CYP2D6 (Homo sapiens, UniProt P10635); assay: Inhibition of human CYP2D6 at 10 uM; format: ADME
Sequence of CYP2D6 (P10635 whole entry): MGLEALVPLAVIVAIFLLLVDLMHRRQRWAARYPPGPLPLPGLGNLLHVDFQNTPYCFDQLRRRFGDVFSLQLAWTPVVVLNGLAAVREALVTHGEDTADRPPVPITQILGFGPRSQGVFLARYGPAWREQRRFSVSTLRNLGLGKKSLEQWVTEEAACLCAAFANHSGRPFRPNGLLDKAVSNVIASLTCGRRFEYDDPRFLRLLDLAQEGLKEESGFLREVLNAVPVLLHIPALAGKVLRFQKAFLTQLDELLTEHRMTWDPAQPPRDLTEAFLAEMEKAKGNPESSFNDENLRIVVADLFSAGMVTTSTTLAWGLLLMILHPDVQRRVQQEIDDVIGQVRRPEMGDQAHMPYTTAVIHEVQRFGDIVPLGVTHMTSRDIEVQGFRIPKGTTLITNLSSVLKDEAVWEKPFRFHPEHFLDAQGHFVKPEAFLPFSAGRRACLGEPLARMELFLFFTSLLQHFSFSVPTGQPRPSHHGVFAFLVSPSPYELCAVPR

[3] = biological target: D(1A) dopamine receptor (Homo sapiens) (UniProt P21728); assay: Displacement of [3H]SCH-23390 from human dopamine D1 receptor at 10 uM
Mus musculus [4] = assay: Toxicity in Venezuelan equine encephalitis virus TC83 infected C3H/HeN mouse assessed as induction of ruffled fur at 5 mg/kg/day, ip BID for 4 days; format: organism-based; design: route intraperitoneal; settings: in vivo, 96 h
[5] = test system: Venezuelan equine encephalitis virus; assay: Antiviral activity against Venezuelan equine encephalitis virus TrD infected in Vero 76 cells assessed as reduction in viral titer at 5 uM by crystal violet staining based microplaque assay relative to untreated control; format: functional, organism-based
[6] = biological target: Sigma non-opioid intracellular receptor 1 (Homo sapiens) (UniProt Q99720); assay: Displacement of [3H]haloperidol from human sigma1 receptor at 10 uM
Rattus norvegicus [7] = organism: Rattus norvegicus; assay: Displacement of [3H]rolipram from rat Rolipram binding site at 10 uM
[8] = biological target: Cannabinoid receptor 1 (Homo sapiens) (UniProt P21554); assay: Displacement of [3H]SR141716A from human CB1 receptor at 10 uM
[9] = biological target: Adenosine receptor A3 (Homo sapiens) (UniProt P0DMS8); assay: Displacement of [125I]AB-MECA from human adenosine A3 receptor at 10 uM
Sequence of Adenosine receptor A3 (Homo sapiens) (P0DMS8 whole entry): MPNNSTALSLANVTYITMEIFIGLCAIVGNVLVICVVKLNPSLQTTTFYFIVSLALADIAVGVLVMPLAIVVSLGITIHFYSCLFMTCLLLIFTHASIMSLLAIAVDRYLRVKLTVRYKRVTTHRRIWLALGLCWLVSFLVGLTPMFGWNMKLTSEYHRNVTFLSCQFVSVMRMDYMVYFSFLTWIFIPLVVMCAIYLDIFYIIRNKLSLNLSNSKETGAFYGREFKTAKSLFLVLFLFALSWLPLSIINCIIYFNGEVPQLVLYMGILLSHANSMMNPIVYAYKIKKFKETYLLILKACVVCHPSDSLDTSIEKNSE

[10] = biological target: Prostaglandin E2 receptor EP4 subtype (Homo sapiens) (UniProt P35408); assay: Displacement of [3H]prostaglandin E2 from human EP4 […] at 10 uM
[11] = Drug concentration in C57BL/6 mouse brain at 1 mg/kg, ip administered as single dose measured after 120 mins by LC/MS analysis based RACE assay; format: ADME, organism-based; design: dose 1 mg/kg, route intraperitoneal; settings: read-out: Drug uptake
Method in brief: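 Brain tissue taken at the terminal 120 min point after one intraperitoneal dose (1, 5 or 10 mg/kg) in C57BL/6 mice, 3 per group, with a vehicle cohort. Drug level measured by LC/MS, averaging two injections per sample; reported as mean ± standard deviation, μM.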

[12] = biological target: D(4) dopamine receptor (Homo sapiens) (UniProt P21917); assay: Displacement of [3H]spiperone from human dopamine D4.2 receptor at 10 uM
Sequence of D(4) dopamine receptor (Homo sapiens) (P21917 whole entry): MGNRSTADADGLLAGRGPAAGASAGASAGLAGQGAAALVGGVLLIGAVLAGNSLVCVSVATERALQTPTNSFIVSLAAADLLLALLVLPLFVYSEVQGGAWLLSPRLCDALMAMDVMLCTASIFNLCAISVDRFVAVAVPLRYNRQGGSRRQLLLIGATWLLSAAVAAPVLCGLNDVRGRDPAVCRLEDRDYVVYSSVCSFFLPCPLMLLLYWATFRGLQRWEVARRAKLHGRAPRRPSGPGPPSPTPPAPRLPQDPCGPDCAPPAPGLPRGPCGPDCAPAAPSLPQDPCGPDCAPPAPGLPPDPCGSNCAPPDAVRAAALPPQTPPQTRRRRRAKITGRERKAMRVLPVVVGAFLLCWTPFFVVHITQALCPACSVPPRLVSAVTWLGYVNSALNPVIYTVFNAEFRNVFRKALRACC

[13] = biological target: Mu-type opioid receptor (Homo sapiens) (UniProt P35372); assay: Displacement of [3H]diprenorphine from human mu opiate receptor at 10 uM
Sequence of Mu-type opioid receptor (Homo sapiens) (P35372 whole entry): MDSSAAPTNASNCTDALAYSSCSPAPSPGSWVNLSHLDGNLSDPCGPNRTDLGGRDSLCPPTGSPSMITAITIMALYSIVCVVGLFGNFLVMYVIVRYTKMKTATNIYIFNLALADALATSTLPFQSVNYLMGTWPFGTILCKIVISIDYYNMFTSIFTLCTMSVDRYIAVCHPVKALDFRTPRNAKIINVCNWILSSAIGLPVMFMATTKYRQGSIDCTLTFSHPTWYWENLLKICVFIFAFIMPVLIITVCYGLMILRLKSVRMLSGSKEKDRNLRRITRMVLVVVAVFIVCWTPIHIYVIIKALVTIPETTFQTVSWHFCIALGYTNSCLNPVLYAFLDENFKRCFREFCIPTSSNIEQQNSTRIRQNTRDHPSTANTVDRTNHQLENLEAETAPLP

[14] = biological target: Histamine H2 receptor (Homo sapiens) (UniProt P25021); assay: Displacement of [125I]aminopotentidine from human histamine H2 receptor at 10 uM
Sequence of Histamine H2 receptor (Homo sapiens) (P25021 whole entry): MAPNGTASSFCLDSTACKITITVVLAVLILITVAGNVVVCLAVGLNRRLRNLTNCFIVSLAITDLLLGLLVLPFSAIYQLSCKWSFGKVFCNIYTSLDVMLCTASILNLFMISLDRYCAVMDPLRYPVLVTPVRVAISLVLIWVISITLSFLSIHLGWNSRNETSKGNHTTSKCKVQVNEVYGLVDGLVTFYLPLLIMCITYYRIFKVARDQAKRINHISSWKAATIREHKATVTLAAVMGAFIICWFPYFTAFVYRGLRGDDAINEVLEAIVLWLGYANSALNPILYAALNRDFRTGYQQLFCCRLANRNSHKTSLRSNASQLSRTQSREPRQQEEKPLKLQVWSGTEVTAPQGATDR

[15] = biological target: Neuropeptide Y receptor type 1 (Homo sapiens) (UniProt P25929); assay: Displacement of [125I]Peptide YY from human neuropeptide Y Y1 receptor at 10 uM
Plasma = assay: Stability in mouse plasma assessed as parent compound remaining after 3 hrs; format: ADME, cell-free
[16] = biological target: Histamine H2 receptor (Homo sapiens) (UniProt P25021); assay: Displacement of [3H]N-alpha-Methylhistamine from human histamine H3 receptor at 10 uM
[17] = biological target: Endothelin receptor type B (Homo sapiens) (UniProt P24530); assay: Displacement of [125I]endothelin-1 from human ETB receptor at 10 uM
Sequence of Endothelin receptor type B (Homo sapiens) (P24530 whole entry): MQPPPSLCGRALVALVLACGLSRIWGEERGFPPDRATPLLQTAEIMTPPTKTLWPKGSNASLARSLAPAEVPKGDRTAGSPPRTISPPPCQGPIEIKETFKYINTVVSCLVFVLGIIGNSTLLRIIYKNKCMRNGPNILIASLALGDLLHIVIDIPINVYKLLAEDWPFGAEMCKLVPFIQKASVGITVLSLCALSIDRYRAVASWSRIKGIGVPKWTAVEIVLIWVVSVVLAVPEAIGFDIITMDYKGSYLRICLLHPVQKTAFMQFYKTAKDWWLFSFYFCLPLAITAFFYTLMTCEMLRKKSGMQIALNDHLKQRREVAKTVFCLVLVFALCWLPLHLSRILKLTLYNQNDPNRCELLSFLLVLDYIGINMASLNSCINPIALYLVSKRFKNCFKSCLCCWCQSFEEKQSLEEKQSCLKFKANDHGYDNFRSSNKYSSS

Rattus norvegicus [18] = organism: Rattus norvegicus; assay: Displacement of radioligand from rat sodium channel site 2 at 10 uM
[19] = biological target: B1 bradykinin receptor (Homo sapiens) (UniProt P46663); assay: Displacement of [3H](Des-Arg10)-Kallidin from human bradykinin B1 receptor at 10 uM
[20] = biological target: Epidermal growth factor receptor (Homo sapiens) (UniProt P00533); assay: Displacement of [125I]EGF from human EGFR at 10 uM
Sequence of Epidermal growth factor receptor (Homo sapiens) (P00533 whole entry): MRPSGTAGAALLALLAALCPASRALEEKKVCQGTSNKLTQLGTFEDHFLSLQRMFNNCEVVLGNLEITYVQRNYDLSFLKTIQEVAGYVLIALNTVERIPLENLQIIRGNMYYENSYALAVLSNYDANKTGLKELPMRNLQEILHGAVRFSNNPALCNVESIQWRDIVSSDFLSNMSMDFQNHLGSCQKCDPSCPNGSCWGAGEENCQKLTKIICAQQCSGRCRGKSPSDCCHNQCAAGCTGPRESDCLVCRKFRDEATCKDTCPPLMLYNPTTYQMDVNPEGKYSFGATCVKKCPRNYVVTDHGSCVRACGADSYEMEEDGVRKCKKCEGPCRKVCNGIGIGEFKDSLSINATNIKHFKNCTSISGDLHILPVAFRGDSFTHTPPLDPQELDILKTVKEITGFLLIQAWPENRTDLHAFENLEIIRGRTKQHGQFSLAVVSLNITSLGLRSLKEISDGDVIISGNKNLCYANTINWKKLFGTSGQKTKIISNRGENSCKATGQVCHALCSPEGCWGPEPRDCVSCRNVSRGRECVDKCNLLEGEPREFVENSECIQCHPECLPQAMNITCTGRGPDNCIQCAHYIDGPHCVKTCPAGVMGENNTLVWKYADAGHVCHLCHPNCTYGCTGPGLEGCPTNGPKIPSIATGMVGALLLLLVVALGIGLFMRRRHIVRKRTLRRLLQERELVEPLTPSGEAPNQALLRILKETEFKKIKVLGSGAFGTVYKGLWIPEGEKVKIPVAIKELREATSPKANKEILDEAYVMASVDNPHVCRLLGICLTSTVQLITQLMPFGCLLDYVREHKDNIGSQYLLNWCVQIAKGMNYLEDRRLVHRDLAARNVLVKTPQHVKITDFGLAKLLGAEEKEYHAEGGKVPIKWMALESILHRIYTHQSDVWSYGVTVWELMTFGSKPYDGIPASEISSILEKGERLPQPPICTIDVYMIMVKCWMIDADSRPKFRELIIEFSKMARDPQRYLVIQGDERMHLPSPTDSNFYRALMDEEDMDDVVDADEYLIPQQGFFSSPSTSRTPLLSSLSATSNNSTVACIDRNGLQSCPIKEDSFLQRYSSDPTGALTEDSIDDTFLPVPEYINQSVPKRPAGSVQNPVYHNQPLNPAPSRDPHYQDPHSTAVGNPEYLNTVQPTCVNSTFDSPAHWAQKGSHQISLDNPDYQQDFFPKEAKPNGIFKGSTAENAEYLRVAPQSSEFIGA

[21] = Aqueous solubility in PBS buffer; format: physicochemical
Method in brief: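 Solubility measured in 1× PBS at pH 7.4.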

[22] = Hepatotoxicity in human Fa2N-4 cells; format: toxicity, cell-based; settings: read-out: LD50 (the source's name)
[23] = biological target: Gamma-aminobutyric acid type B receptor subunit 1 (Homo sapiens) (UniProt Q9UBS5); assay: Displacement of [3H]CGP-54626 from human GABA B1A receptor at 10 uM
Sequence of Gamma-aminobutyric acid type B receptor subunit 1 (Homo sapiens) (Q9UBS5 whole entry): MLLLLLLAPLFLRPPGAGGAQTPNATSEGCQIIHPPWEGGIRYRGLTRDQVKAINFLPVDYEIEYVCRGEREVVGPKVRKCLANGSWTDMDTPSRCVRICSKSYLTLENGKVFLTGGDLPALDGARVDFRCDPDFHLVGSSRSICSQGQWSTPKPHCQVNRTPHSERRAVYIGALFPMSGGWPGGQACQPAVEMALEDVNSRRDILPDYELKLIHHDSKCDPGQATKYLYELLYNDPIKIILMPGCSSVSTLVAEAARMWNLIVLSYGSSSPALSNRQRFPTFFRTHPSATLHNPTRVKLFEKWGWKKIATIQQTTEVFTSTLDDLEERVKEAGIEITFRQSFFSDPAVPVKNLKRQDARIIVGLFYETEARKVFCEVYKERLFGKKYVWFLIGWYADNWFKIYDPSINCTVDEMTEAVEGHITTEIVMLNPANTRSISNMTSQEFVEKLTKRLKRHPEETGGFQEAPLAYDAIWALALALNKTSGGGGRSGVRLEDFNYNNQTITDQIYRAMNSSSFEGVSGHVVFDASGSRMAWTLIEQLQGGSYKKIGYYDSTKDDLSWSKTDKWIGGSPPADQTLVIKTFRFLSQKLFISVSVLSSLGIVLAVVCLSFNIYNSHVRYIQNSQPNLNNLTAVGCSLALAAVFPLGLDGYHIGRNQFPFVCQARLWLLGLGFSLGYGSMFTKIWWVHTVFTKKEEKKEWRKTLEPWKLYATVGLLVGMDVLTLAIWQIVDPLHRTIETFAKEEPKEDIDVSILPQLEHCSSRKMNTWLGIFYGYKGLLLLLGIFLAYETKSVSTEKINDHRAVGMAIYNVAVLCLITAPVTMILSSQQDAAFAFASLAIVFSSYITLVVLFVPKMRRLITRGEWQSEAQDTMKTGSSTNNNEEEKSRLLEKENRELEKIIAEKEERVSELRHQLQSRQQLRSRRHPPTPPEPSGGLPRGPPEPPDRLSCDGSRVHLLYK

[24] = biological target: Delta-type opioid receptor (Homo sapiens) (UniProt P41143); assay: Displacement of [3H]naltrindole from human delta1 opiate receptor at 10 uM
Sequence of Delta-type opioid receptor (Homo sapiens) (P41143 whole entry): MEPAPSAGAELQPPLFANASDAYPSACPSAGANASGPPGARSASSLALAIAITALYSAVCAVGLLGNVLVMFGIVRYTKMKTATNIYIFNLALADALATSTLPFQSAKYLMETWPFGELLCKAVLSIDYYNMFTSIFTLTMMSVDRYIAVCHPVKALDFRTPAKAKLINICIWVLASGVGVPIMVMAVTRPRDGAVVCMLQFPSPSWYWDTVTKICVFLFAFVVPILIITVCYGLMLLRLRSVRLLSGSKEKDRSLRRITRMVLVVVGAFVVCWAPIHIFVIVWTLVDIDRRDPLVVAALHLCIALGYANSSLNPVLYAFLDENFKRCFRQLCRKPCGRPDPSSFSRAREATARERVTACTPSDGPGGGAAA

Cytochrome P450 1A2 = Cytochrome P450 1A2 (Homo sapiens, UniProt P05177); assay: Inhibition of human CYP1A2 at 10 uM; format: ADME
Method in brief: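 Human CYP inhibition run with reference inhibitors as controls: α-naphthoflavone for CYP1A2 and ketoconazole for CYP3A4.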

CYP2C19 = CYP2C19 (Homo sapiens, UniProt P33261); assay: Inhibition of human CYP2C19 at 10 uM; format: ADME
[25] = Chemical stability in presence of 5x DTT assessed as parent compound remaining incubated for 8 hrs; format: physicochemical; settings: read-out: Stability
[26] = biological target: Beta-1 adrenergic receptor (Homo sapiens) (UniProt P08588); assay: Displacement of [125I]cyanopindolol from human adrenergic beta1 receptor at 10 uM
Mus musculus [27] = assay: Toxicity in Venezuelan equine encephalitis virus TC83 infected C3H/HeN mouse assessed as induction of ruffled fur at 40 mg/kg/day, ip BID for 4 days; format: organism-based; design: route intraperitoneal; settings: in vivo, 96 h
[28] = test system: Venezuelan equine encephalitis virus; assay: Antiviral activity against Venezuelan equine encephalitis virus V3526 infected in Vero 76 cells assessed as reduction in virus-induced cytopathic effect after 2 days by Celltiter-Glo reagent based assay; format: functional, organism-based; settings: V3526, Vero 76, 48 h
[29] = Plasma concentration in C57BL/6 mouse at 5 mg/kg, ip administered as single dose measured after 20 mins by LC/MS analysis based RACE assay; format: ADME, organism-based; design: dose 5 mg/kg, route intraperitoneal
Method in brief: (§1)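 Single intraperitoneal dose of 1, 5 or 10 mg/kg given to C57BL/6 mice, 3 mice per dose and time point, with a vehicle-control cohort. Plasma was sampled at 20 and 120 min post-dose and drug level measured by LC/MS. Each time point averaged two injections (<20% difference); values are means ± standard deviation in μM.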

[30] = biological target: Endothelin-1 receptor (Homo sapiens) (UniProt P25101); assay: Displacement of [125I]endothelin-1 from human ETA receptor at 10 uM
[31] = biological target: Muscarinic acetylcholine receptor M3 (Homo sapiens) (UniProt P20309); assay: Displacement of [3H]N-Methylscopolamine from human muscarinic M3 receptor at 10 uM
[32] = biological target: L-type calcium channel, benzothiazepine site (Rattus norvegicus, UniProt P22002+P27732+Q02485); assay: Displacement of [3H]diltiazem from rat calcium channel L-Type benzothiazepine site at 10 uM; format: protein assay; settings: probe [3H]diltiazem
[33] = Plasma concentration in C57BL/6 mouse at 1 mg/kg, ip administered as single dose measured after 20 mins by LC/MS analysis based RACE assay; format: ADME, organism-based; design: dose 1 mg/kg, route intraperitoneal; method in brief: as §1

SMILES: CN1CCN(C)/C(=N/c2ccc([N+](=O)[O-])cc2C(=O)Nc2ccccc2)C1
- EC50 [1]: 30 nM
- inhibition [2]: 1.1%
- inhibition at 10 µM (CYP2D6): 28%
- inhibition [3]: 2.65%
- Activity (Mus musculus [4]): Non-toxic
- inhibition [5]: Active
- inhibition [6]: 6.54%
- inhibition (Rattus norvegicus [7]): 34.9%
- inhibition [8]: -2.06%
- inhibition [9]: 26.7%
- inhibition [10]: 4.82%
- concentration at 2 h [11]: 190 nM
- inhibition [12]: 11.2%
- inhibition [13]: 25.4%
- inhibition [14]: 20.4%
- inhibition [15]: 25.9%
- Stability (Plasma): 65.4%
- inhibition [16]: 15.8%
- inhibition [17]: 8.32%
- inhibition (Rattus norvegicus [18]): 9.27%
- inhibition [19]: 9.23%
- inhibition [20]: -2.63%
- solubility [21]: 40.4 µg/mL (≈ 110 µM)
- CC50 [22]: > 250000 nM
- inhibition [23]: 35.9%
- inhibition [24]: -2.18%
- inhibition (INH) (Cytochrome P450 1A2): 1.5%
- inhibition at 10 µM (CYP2C19): 17%
- remaining at 8 h [25]: 99%
- inhibition [26]: 3.56%
- Activity (Mus musculus [27]): Non-toxic
- EC50 [28]: 20 nM
- concentration at 20 min [29]: 1450 nM
- inhibition [30]: 7.78%
- inhibition [31]: 3%
- inhibition at 10 µM [32]: 7.06%
- concentration at 20 min [33]: 200 nM
